ChEMBL document CHEMBL2176984, “Target Selectivity of FimH Antagonists” (J Med Chem, 2012)
Activity calls are given as the source filed them. No cut-off for these calls is given here.

Tests used:
[1] = molecular target: T1, Macrophage mannose receptor 1 (Homo sapiens) (UniProt P22897); test: Displacement of biotinylated-TM PAA from human MMR at 50 mM after 3 hrs by colorimetry
T1 sequence (whole entry): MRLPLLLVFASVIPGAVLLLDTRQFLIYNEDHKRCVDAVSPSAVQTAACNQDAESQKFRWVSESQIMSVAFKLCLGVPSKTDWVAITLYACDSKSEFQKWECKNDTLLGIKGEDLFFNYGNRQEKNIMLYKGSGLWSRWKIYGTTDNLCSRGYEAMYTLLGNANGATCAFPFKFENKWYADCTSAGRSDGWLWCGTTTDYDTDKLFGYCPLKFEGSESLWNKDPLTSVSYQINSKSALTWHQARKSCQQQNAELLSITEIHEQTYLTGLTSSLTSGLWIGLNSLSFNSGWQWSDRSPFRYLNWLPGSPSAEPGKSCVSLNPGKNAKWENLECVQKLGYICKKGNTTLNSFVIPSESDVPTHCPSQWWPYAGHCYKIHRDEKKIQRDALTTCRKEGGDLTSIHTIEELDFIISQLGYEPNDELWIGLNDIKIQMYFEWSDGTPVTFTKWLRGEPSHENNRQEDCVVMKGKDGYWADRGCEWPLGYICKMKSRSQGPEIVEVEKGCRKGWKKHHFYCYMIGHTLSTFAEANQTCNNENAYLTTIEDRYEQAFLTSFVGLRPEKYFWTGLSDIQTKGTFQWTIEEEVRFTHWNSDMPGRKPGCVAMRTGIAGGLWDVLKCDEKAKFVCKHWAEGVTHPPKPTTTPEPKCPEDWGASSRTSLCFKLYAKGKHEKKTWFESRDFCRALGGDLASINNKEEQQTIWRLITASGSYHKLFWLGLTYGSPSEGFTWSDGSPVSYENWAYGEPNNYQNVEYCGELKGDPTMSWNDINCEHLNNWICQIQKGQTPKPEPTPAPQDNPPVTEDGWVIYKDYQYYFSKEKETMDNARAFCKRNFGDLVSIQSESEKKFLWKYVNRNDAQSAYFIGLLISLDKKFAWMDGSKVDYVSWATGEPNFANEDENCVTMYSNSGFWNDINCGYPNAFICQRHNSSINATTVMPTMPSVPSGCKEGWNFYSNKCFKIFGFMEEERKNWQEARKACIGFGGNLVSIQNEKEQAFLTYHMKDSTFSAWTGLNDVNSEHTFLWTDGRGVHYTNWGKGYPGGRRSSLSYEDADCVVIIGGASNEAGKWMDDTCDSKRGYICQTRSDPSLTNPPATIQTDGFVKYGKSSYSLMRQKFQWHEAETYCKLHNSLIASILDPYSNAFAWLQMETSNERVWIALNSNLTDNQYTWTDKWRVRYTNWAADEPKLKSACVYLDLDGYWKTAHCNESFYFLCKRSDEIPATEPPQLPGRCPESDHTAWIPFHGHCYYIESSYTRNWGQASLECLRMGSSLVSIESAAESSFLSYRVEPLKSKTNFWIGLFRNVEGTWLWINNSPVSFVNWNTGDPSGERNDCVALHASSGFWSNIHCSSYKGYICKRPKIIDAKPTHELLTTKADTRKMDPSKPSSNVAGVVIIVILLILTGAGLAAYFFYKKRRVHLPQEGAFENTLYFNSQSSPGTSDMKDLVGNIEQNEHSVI
Procedure, shortened: (§1)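 α-D-mannose served as the positive control at 50 mM final, mixed with streptavidin-HRP-TM-PAA and applied to lectin-coated wells. Wells were coated overnight at 4 °C in HEPES/NaCl/10 mM CaCl2 at pH 7.4 and blocked with BSA. Incubation was 3 h at 25 °C, followed by four washes and ABTS development for 4 min, stopped with oxalic acid, OD 415 nm. Binding is expressed as % of the antagonist-free signal after subtracting the polymer-free background.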

[2] = molecular target: T2, C-type lectin domain family 4 member C (Homo sapiens) (UniProt Q8WTT0); test: Displacement of biotinylated-TM PAA from human DLEC at 50 mM after 3 hrs by colorimetry; procedure, shortened: as §1
T2 sequence (whole entry): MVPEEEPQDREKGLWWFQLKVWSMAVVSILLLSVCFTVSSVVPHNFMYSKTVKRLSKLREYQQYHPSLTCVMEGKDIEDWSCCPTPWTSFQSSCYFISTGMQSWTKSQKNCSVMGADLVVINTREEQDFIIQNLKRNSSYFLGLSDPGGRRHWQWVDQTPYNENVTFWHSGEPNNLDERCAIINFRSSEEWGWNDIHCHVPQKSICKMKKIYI

[3] = molecular target: Mannose-binding protein C (Homo sapiens) (UniProt P11226); test: Displacement of biotinylated-TM PAA from human MBP at 50 mM after 3 hrs by colorimetry; procedure, shortened: as §1
[4] = molecular target: T3, C-type lectin domain family 4 member M (Homo sapiens) (UniProt Q9H2X3); test: Displacement of biotinylated-TM PAA from human DC-SIGNR at 50 mM after 3 hrs by colorimetry; procedure, shortened: as §1
T3 sequence (whole entry): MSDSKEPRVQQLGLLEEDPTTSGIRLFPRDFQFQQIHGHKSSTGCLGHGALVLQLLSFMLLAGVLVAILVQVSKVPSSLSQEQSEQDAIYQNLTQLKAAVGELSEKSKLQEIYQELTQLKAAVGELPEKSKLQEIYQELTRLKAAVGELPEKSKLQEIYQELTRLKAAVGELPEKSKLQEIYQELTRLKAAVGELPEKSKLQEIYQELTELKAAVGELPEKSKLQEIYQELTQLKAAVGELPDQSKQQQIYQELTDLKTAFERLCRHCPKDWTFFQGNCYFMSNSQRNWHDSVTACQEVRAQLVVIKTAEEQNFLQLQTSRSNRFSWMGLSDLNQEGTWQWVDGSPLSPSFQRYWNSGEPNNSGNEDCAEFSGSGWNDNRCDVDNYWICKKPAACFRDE

[5] = system: Escherichia coli; test: Displacement of biotinylated-TM PAA from Escherichia coli FimH expressed in Escherichia coli HM125 at 50 mM after 3 hrs by colorimetry; procedure, shortened: as §1
[6] = molecular target: T4, C-type lectin domain family 4 member K (Homo sapiens, UniProt Q9UJ71); test: Displacement of biotinylated-TM PAA from human langerin at 50 mM after 3 hrs by colorimetry; procedure, shortened: as §1
[7] = molecular target: T5, C-type lectin domain family 6 member A (Homo sapiens) (UniProt Q6EIG7); test: Displacement of biotinylated-TM PAA from human Dectin-2 at 50 mM after 3 hrs by colorimetry; procedure, shortened: as §1
T5 sequence (whole entry): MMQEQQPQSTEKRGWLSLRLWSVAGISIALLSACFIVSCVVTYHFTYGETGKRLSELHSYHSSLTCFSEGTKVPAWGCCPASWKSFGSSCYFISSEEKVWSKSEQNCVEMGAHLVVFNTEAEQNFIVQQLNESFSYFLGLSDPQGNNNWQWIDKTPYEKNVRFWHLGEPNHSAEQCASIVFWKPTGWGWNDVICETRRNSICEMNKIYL

[8] = molecular target: T6, Pulmonary surfactant-associated protein D (Homo sapiens) (UniProt P35247); test: Displacement of biotinylated-TM PAA from human SP-D at 50 mM after 3 hrs by colorimetry; procedure, shortened: as §1
T6 sequence (whole entry): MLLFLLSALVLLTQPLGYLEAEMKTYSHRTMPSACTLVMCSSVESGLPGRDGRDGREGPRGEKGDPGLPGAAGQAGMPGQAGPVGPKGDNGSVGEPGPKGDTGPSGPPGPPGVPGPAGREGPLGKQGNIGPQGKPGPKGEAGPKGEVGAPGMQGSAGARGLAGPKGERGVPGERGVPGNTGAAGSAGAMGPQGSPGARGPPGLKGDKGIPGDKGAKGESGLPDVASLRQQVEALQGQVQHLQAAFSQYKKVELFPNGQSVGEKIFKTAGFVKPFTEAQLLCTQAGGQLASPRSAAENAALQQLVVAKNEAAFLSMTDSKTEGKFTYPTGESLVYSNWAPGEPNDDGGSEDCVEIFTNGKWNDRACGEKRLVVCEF

[9] = molecular target: T7, CD209 antigen (Homo sapiens) (UniProt Q9NNX6); test: Displacement of biotinylated-TM PAA from human DC-SIGN at 50 mM after 3 hrs by colorimetry; procedure, shortened: as §1
T7 sequence (whole entry): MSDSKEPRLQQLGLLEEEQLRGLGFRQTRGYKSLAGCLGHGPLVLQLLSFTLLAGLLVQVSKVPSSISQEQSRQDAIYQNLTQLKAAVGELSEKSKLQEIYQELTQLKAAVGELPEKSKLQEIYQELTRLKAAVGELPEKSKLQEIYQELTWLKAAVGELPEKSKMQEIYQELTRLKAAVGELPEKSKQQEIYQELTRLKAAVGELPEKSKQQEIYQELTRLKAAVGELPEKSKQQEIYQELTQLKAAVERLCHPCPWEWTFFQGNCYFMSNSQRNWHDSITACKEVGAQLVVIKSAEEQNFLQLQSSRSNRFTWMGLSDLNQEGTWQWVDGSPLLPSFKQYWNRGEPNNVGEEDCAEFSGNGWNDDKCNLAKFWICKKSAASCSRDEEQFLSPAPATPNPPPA

[10] = Displacement of biotinylated-TM PAA from Escherichia coli FimH expressed in Escherichia coli HM125 after 3 hrs by colorimetry
[11] = molecular target: T1, Macrophage mannose receptor 1 (Homo sapiens); test: Displacement of biotinylated-TM PAA from human MMR at 1 mM after 3 hrs by colorimetry
Procedure, shortened: (§2)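 Proteins were coated overnight at 4 °C in 20 mM HEPES pH 7.4, 150 mM NaCl and 10 mM CaCl2, then blocked with 3% BSA for 2 h at 4 °C. FimH was a CRD-thrombin-6His construct expressed in E. coli HM125; DC-SIGN and DC-SIGNR were CRD-Fc chimeras made in stably transfected CHO-K1. Compound at 1 mM final was co-added with streptavidin-HRP-coupled TM-PAA, incubated 3 h at 25 °C and 350 rpm, then read by ABTS OD 415 nm. No-antagonist signal was set to 100% and no-polymer background to 0%.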

[12] = molecular target: T8, Macrophage mannose receptor 1 (Homo sapiens, UniProt P22897); test: Displacement of biotinylated-TM PAA from human MMR after 3 hrs by colorimetry
T8 sequence (P22897 whole entry): T1 sequence (whole entry)

[13] = molecular target: T6, Pulmonary surfactant-associated protein D (Homo sapiens); test: Displacement of biotinylated-TM PAA from human SP-D at 1 mM after 3 hrs by colorimetry; procedure, shortened: as §2
[14] = molecular target: T7, CD209 antigen (Homo sapiens); test: Displacement of biotinylated-TM PAA from human DC-SIGN at 1 mM after 3 hrs by colorimetry; procedure, shortened: as §2
[15] = molecular target: T4, C-type lectin domain family 4 member K; test: Displacement of biotinylated-TM PAA from human langerin at 1 mM after 3 hrs by colorimetry; procedure, shortened: as §2
[16] = system: Escherichia coli; test: Displacement of biotinylated-TM PAA from Escherichia coli FimH expressed in Escherichia coli HM125 at 1 mM after 3 hrs by colorimetry; procedure, shortened: as §2
[17] = molecular target: Mannose-binding protein C (Homo sapiens) (UniProt P11226); test: Displacement of biotinylated-TM PAA from human MBP at 1 mM after 3 hrs by colorimetry; procedure, shortened: as §2
[18] = molecular target: T5, C-type lectin domain family 6 member A (Homo sapiens); test: Displacement of biotinylated-TM PAA from human Dectin-2 at 1 mM after 3 hrs by colorimetry; procedure, shortened: as §2
[19] = molecular target: T2, C-type lectin domain family 4 member C (Homo sapiens); test: Displacement of biotinylated-TM PAA from human DLEC at 1 mM after 3 hrs by colorimetry; procedure, shortened: as §2
[20] = molecular target: T3, C-type lectin domain family 4 member M (Homo sapiens); test: Displacement of biotinylated-TM PAA from human DC-SIGNR at 1 mM after 3 hrs by colorimetry; procedure, shortened: as §2
[21] = Cmax in mouse; format: ADME, organism-based; details: in vivo
[22] = molecular target: T4, C-type lectin domain family 4 member K; test: Displacement of biotinylated-TM PAA from human langerin after 3 hrs by colorimetry
[23] = molecular target: T9, C-type lectin domain family 4 member C (Homo sapiens, UniProt Q8WTT0); test: Displacement of biotinylated-TM PAA from human DLEC after 3 hrs by colorimetry
T9 sequence (Q8WTT0 whole entry): T2 sequence (whole entry)

T4 sequence (Q9UJ71 whole entry, the tested form may be a part): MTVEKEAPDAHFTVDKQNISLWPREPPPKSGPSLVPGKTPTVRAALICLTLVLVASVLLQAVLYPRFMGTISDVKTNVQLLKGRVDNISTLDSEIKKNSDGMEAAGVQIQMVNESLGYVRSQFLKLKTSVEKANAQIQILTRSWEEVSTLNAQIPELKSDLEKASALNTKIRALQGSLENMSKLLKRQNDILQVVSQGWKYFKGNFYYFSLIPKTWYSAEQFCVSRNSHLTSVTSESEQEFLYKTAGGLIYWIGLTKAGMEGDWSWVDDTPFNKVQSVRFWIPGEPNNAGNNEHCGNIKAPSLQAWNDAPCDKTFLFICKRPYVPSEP
Sequence of Mannose-binding protein C (Homo sapiens) (P11226 whole entry, the tested form may be a part): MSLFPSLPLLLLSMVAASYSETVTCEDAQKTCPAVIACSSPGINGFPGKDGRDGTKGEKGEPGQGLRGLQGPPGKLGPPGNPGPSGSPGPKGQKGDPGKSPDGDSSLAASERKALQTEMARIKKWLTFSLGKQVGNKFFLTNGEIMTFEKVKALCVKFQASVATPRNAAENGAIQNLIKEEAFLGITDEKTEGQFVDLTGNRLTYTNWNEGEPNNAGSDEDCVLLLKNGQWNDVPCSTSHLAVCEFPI

SMILES	IC50 [10] [µM]	inhibition [11]	IC50 [12] [µM]	inhibition [13]	inhibition [14]	inhibition [15]	inhibition [16]	inhibition [17]	inhibition [18]	inhibition [19]	inhibition [20]	Cmax [21] [µM]	also measured
OC[C@H]1OC(O)[C@@H](O)[C@@H](O)[C@@H]1O (stereo not given in full)	–	–	–	–	–	–	–	–	–	–	–	–	inhibition [1]: > 90%; inhibition [2]: > 90%; inhibition [3]: > 90%; inhibition [4]: > 90%; inhibition [5]: > 90%; inhibition [6]: > 90%; inhibition [7]: > 90%; inhibition [8]: > 90%; inhibition [9]: > 90%
O=C(O)c1ccc2c(ccn2-c2ccc(O[C@H]3O[C@H](CO)[C@@H](O)[C@H](O)[C@@H]3O)c(Cl)c2)c1	0.02	58%	1000	inactive	inactive	inactive	Active	inactive	inactive	inactive	inactive	–	–
O=C(O)c1ccc(-c2ccc(O[C@H]3O[C@H](CO)[C@@H](O)[C@H](O)[C@@H]3O)c(Cl)c2)cc1	–	54%	1000	inactive	inactive	63%	Active	inactive	inactive	inactive	inactive	97	IC50 [22]: 1000 µM
CN1CCN(c2c(Nc3ccc(O[C@H]4O[C@H](CO)[C@@H](O)[C@H](O)[C@@H]4O)c(Cl)c3)c(=O)c2=O)CC1	0.031	inactive	–	inactive	inactive	inactive	Active	inactive	inactive	inactive	inactive	–	–
CCCCCCCO[C@H]1O[C@H](CO)[C@@H](O)[C@H](O)[C@@H]1O	0.065	inactive	–	inactive	inactive	inactive	Active	inactive	inactive	inactive	inactive	144	–
O=C(O)c1ccc(-c2ccc(O[C@H]3O[C@H](CO)[C@@H](O)[C@H](O)[C@@H]3O)cc2)cc1	0.017	inactive	–	inactive	inactive	inactive	Active	inactive	inactive	50%	inactive	80	IC50 [23]: 1000 µM
